Experiments:
[1] = Acute cytotoxicity against human neutrophils assessed as cell viability measured for 30 mins by trypan blue exclusion method; assay type: cell-based; details: neutrophil, 0.5 h
Summary of the method: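 Neutrophils isolated from healthy donor blood by dextran sedimentation and Nycoprep centrifugation, then resuspended in PBS pH 7.4 with 1 mg/ml glucose and 1 mM CaCl₂. Cells were kept 30 min at 37 °C with compound, and cell integrity was read by trypan blue exclusion on an automated counter.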

[2] = target: T1, Arachidonate 5-lipoxygenase-activating protein (Homo sapiens, UniProt P20292); assay: Inhibition of FLAP in Ca+2 ionophore A23187 stimulated human neutrophils assessed as 5-LO product formation preincubated for 15 mins measured after 10 mins by RP-HPLC analysis
T1 sequence (P20292 whole entry): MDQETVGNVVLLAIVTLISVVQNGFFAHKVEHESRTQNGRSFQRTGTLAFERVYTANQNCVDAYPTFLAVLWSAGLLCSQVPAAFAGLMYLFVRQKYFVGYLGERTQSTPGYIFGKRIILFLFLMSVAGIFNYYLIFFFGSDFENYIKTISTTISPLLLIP

[3] = target: T2, Arachidonate 5-lipoxygenase-activating protein (Homo sapiens) (UniProt P20292); assay: Inhibition of FLAP in Ca+2 ionophore A23187 stimulated human neutrophils assessed as remaining 5-LO activity preincubated for 15 mins at 10 uM measured after 10 mins by RP-HPLC analysis
T2 sequence (whole entry): T1 sequence (P20292 whole entry)

[4] = target: T3, Polyunsaturated fatty acid 5-lipoxygenase (Homo sapiens, UniProt P09917); assay: Inhibition of recombinant human 5-LO expressed in Escherichia coli BL21 assessed as 5-LO product formation preincubated for 15 mins followed by addition of arachidonic acid as substrate measured after 10 mins by RP-HPLC analysis
T3 sequence (P09917 whole entry): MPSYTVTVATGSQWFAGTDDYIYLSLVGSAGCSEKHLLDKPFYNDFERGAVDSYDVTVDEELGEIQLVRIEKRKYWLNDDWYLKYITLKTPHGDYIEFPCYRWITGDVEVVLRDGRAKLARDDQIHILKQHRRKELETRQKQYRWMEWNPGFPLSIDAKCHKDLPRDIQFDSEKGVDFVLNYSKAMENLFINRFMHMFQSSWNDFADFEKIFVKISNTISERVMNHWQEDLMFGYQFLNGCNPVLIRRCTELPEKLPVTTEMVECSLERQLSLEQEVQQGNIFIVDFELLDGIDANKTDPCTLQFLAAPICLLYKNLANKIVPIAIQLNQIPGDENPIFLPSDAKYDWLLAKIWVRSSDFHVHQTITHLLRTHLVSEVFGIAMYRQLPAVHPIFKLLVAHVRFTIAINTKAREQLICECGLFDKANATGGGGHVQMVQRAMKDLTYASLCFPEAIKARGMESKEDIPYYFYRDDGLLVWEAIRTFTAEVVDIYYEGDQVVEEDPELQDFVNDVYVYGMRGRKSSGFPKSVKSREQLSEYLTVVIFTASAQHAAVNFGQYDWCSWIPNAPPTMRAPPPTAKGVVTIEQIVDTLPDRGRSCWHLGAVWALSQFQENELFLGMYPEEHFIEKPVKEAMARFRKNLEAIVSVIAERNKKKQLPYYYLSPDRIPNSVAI
Summary of the method: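 Semi-purified 5-LO was diluted in ice-cold PBS with 1 mM EDTA and 1 mM ATP, then held 15 min at 4 °C with compound or 0.1% DMSO. After a 30 s prewarm at 37 °C, 2 mM CaCl₂ plus 20 arachidonic acid were added for 10 min at 37 °C. The reaction was stopped with methanol, and LTB₄ all-trans isomers plus 5-H(P)ETE were read by RP-HPLC. IC₅₀ is n = 3–4 in duplicates.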

Compound	Activity [1]	IC50 [2] [nM]	Activity [3] [%]	IC50 [4] [nM]
CCOC(=O)c1noc(-c2ccc(OCc3ccccc3C)cc2)c1-c1ccc(Cl)cc1	Non-toxic	> 10000	71.9	–
O=C(O)c1noc(-c2ccc(OCc3cccc(F)c3)cc2)c1-c1ccc(Cl)cc1	Non-toxic	1300	19.6	–
O=C(O)c1noc(-c2ccc(OCc3nc4ccccc4s3)cc2)c1-c1ccc(Cl)cc1	Non-toxic	240	2	> 10000
CCOC(=O)c1noc(-c2ccc(OCc3ccc(C)cc3)cc2)c1-c1ccc(Cl)cc1	Non-toxic	–	61.4	–
O=C(O)c1noc(-c2ccc(OCc3ccccc3C(F)(F)F)cc2)c1-c1ccc(Cl)cc1	Non-toxic	770	5.5	–
Cc1ccccc1COc1ccc(-c2onc(C)c2-c2ccc(Cl)cc2)c(O)c1	Non-toxic	–	3	–
CC(c1cc2ccccc2s1)N(O)C(N)=O (stereo not drawn) [ZILEUTON]	Non-toxic	–	6.7	–
Cc1ccc(COc2ccc(-c3onc(C(=O)O)c3-c3ccc(Cl)cc3)cc2)cc1	Non-toxic	1400	15.7	–
Cc1ccccc1COc1ccc(-c2onc(C(=O)O)c2-c2ccc(Cl)cc2)cc1	Non-toxic	1700	13.1	–
O=C(O)c1noc(-c2ccc(OCc3ccc4ccccc4n3)cc2)c1-c1ccc(Cl)cc1	Non-toxic	240	2.7	–
CCOC(=O)c1noc(-c2ccc(OCc3cccc(F)c3)cc2)c1-c1ccc(Cl)cc1	Non-toxic	–	55.3	–
N#Cc1cccc(COc2ccc(-c3onc(C(=O)O)c3-c3ccc(Cl)cc3)cc2)c1	Non-toxic	4100	6.9	–
COc1cc(OCc2ccccc2C)ccc1-c1onc(C)c1-c1ccc(Cl)cc1	Non-toxic	–	81.3	–
O=C(O)c1noc(-c2ccc(OCc3ccccn3)cc2)c1-c1ccc(Cl)cc1	Non-toxic	4100	8.4	–
O=C(O)c1noc(-c2ccc(OCc3ccccc3Cl)cc2)c1-c1ccc(Cl)cc1	Non-toxic	1200	5.1	–
Cc1ccccc1COc1ccc(-c2onc(C)c2-c2ccc(Cl)cc2)cc1	Non-toxic	–	102	–
